Results: ChEMBL document CHEMBL1123221, “Dihydropyridazinone cardiotonics: the discovery and inotropic activity of 1,3-dihydro-3,3-dimethyl-5-(1,4,5,6-tetrahydro-6-oxo-3-pyridazinyl)-2H -indol-2-one” (J Med Chem, 1986)

Assays:
Felis catus [1] = organism: Felis catus; assay: Compound was evaluated for inotropic activity in cat papillary muscles at concentration of (10e -5)M; type: functional, Papillary muscle
How it was run: (§1)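 Isolated cat papillary muscles under 1.0 g base-line tension, field-stimulated with square-wave pulses (2.0 ms, 12/min, 20% above threshold). Equilibrated 60 min. Each muscle was checked with 10^-6 M isoproterenol for 3 min and rejected if the response was under 120% of control, then washed and stabilized 30 min. Test compound given cumulatively (10^-7–10^-4 M) at 30-min intervals; contractility increase recorded.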

Felis catus [2] = organism: Felis catus; assay: Compound was evaluated for inotropic activity in cat papillary muscles at concentration of (10e -4)M; type: functional, Muscle tissue; how it was run: as §1
Felis catus [3] = organism: Felis catus; assay: Compound was evaluated for inotropic activity in cat papillary muscles at concentration of (10e -6)M; type: functional, Papillary muscle; how it was run: as §1
Canis familiaris [4] = assay: Compound was tested for cardiovascular profile in conscious dogs at dose of 500 ug/kg po; type: functional, Canis lupus familiaris, Heart
How it was run: (§2)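 Conscious, chronically instrumented dogs fasted 18 h; drug or lactose placebo given orally in 000 gelatin capsules. Contractility index was LV dP/dt60 (first derivative of left ventricular pressure at 60 mmHg); heart rate and LV systolic pressure also monitored.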

Canis familiaris [5] = assay: Evaluated for percent decrease in maximum arterial blood pressure in anesthetized dogs; type: functional, Canis lupus familiaris
How it was run: (§3)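 Right ventricular contractility measured by strain-gauge arch at 50 g tension; femoral arterial pressure and heart rate also recorded. Increasing log doses given iv at 5-min intervals, with peak responses recorded. ED50 by linear regression (mean ± SEM). Heart rate and MAP are % changes at the inotropic ED50.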

Canis familiaris [6] = assay: Tested for cardiovascular contractility in anesthetized dogs; type: functional; settings: Canis lupus familiaris; how it was run: as §3
Canis familiaris [7] = assay: Evaluated for percent increase in heart rate in anesthetized dogs; type: functional, Canis lupus familiaris; how it was run: as §3
Canis familiaris [8] = assay: Compound was evaluated for percent increase in heart rate in anesthetized dogs; type: functional, Canis lupus familiaris
How it was run: as §3, with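 “Mongrel dogs of either sex (7–14 kg), pentobarbital-anesthetized (35 mg/kg iv), ventilated, kept at 37–38 °C. Right” for “Right”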

Canis familiaris [9] = assay: Compound was evaluated for percent decrease in maximum arterial blood pressure in anesthetized dogs; type: functional, Canis lupus familiaris, Artery; design: scale not given: the % may be the effect or the level left
How it was run: as §3, with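 “Mongrel dogs of either sex (7–14 kg), pentobarbital-anesthetized (35 mg/kg iv), ventilated, kept at 37–38 °C. Right” for “Right”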

Canis familiaris [10] = assay: Compound was tested for cardiovascular profile in conscious dogs at dose of 50 ug/kg po
Canis familiaris [11] = assay: Compound was tested for cardiovascular profile in conscious dogs at dose of 25 ug/kg po
Felis catus [12] = organism: Felis catus; assay: Compound was evaluated for inotropic activity in cat papillary muscles at concentration of (10e-6) M; type: functional, Papillary muscle; how it was run: as §1
Felis catus [13] = organism: Felis catus; assay: Compound was evaluated for inotropic activity in cat papillary muscles at concentration of (10e-5) M; type: functional, Papillary muscle; how it was run: as §1
Canis familiaris [14] = assay: Compound was tested for cardiovascular profile in conscious dogs at dose of 400 ug/kg po
Canis familiaris [15] = assay: Compound was tested for cardiovascular profile in conscious dogs at dose of 100 ug/kg po
[16] = Half-life measured by the effect on contractility after oral administration of 25 ug/kg in dog; settings: in vivo, 0.025 mg/kg
[17] = Oral bioavailability determined in dog; type: ADME, organism-based, Canis lupus familiaris; settings: in vivo
Half-life in dog = settings: in vivo
Canis familiaris [18] = assay: Percent increase in contractility by administration of 500 ug/kg in conscious dog model; type: functional, Canis lupus familiaris
How it was run: as §2, with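 “monitored. Peak response generally taken 150 min post-dose; mean ± SEM of four experiments.” for “monitored.”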

Compound | Contractile force (% of control) (Felis catus [2]) [%] | Decrease (Canis familiaris [5]) [%] | ED50 (Canis familiaris [6]) [mg/kg] | Increase (Canis familiaris [7]) [%] | also measured
O=C1CCC(c2ccc3c(c2)CCC(=O)N3)=NN1 | 154 | 8.7 | 0.0033 | 18.5 | Contractility (% of control) (Felis catus [1]): 156%; Control (Felis catus [3]): 150%; Percent of control (Canis familiaris [4]): 157%
CC1CC(c2ccc3c(c2)C(C)(C)C(=O)N3)=NNC1=O (stereo not drawn) |  | 20 | 0.015 | 13 | 
CCC1(CC)C(=O)Nc2ccc(C3=NNC(=O)CC3)cc21 |  | 7.5 | 0.741 | 8.9 | 
CC1CC(=O)NN=C1c1ccc2c(c1)C(C)(C)C(=O)N2C (stereo not drawn) |  | 26 | 0.0044 | 21.4 | 
CN1N=C(c2ccc3c(c2)CC(=O)N3)CCC1=O |  | 7 | 0.271 | 11 | 
CC1CC(=O)NN=C1c1ccc2c(c1)C(C)(C)C(=O)N2 (stereo not drawn) |  |  | 0.0032 |  | Control (Canis familiaris [8]): 16%; Control (Canis familiaris [9]): 26%; Control (Canis familiaris [10]): 150%
CCC1C(=O)Nc2ccc(C3=NNC(=O)CC3)cc21 (stereo not drawn) |  | 12 | 0.071 | 18 | 
O=C1CCC(c2ccc3c(c2)CCCC(=O)N3)=NN1 | 139 | 18 | 0.0052 | 12 | Contractility (% of control) (Felis catus [1]): 137%; Control (Felis catus [3]): 121%; Percent of control (Canis familiaris [4]): 131%
CN1C(=O)C(C)(C)c2cc(C3=NNC(=O)CC3)ccc21 |  | 13 | 0.052 | 8 | 
CC(=O)Nc1ccc(C2=NNC(=O)CC2C)cc1 (stereo not drawn) | 216 | 16.6 | 0.002 | 11.7 | Control (Canis familiaris [11]): 170%; Control (Felis catus [12]): 167%; Control (Felis catus [13]): 183%
CC(=O)Nc1ccc(C2=NNC(=O)CC2)cc1 | 141 | 6 | 0.0116 | 5 | Contractility (% of control) (Felis catus [1]): 128%; Percent of control (Canis familiaris [4]): 132%
CCCC1(C)C(=O)Nc2ccc(C3=NNC(=O)CC3)cc21 (stereo not drawn) |  | 9.6 | 0.0198 | 9.3 | 
CC1C(=O)Nc2ccc(C3=NNC(=O)CC3)cc21 (stereo not drawn) |  | 21.8 | 0.0096 | 8 | Control (Canis familiaris [11]): 141%
Cc1cc(C2=NNC(=O)CC2)cc2c1NC(=O)C2(C)C |  | 17 | 0.0095 | 8.5 | 
CCC1(C)C(=O)Nc2ccc(C3=NNC(=O)CC3C)cc21 (stereo not drawn) |  | 20 | 0.0148 | 11 | 
CCC1(C)C(=O)Nc2ccc(C3=NNC(=O)CC3)cc21 (stereo not drawn) |  | 3.1 | 0.022 | 2 | Control (Canis familiaris [14]): 149%
CN1C(=O)CCc2cc(C3=NNC(=O)CC3)ccc21 |  | 21 | 0.0124 | 26 | Control (Canis familiaris [15]): 134%
CC1(C)CC(=O)Nc2ccc(C3=NNC(=O)CC3)cc21 |  | 15 | 0.086 | 5.9 | Percent of control (Canis familiaris [4]): 133%
O=C1CCC(c2ccc3c(c2)CC(=O)N3)=NN1 | 152 | 4.3 | 0.024 | 5.6 | Contractility (% of control) (Felis catus [1]): 147%; Control (Felis catus [3]): 116%; Percent of control (Canis familiaris [4]): 164%
Cc1cc2c(cc1C1=NNC(=O)CC1)C(C)(C)C(=O)N2 |  | 0.5 | 0.04 | 7.9 | 
CC1(C)Cc2cc(C3=NNC(=O)CC3)ccc2NC1=O |  | 3 | 0.021 | 8.5 | Percent of control (Canis familiaris [4]): 116%
O=C1CCC(c2ccc3c(c2)CCCN3)=NN1 |  | 12 | 0.257 | 37 | 
O=C1CCC(c2ccc(-n3ccnc3)cc2)=NN1 [IMAZODAN] | 173 | 18 | 0.046 | 9.5 | Contractility (% of control) (Felis catus [1]): 147%
CC1(C)C(=O)Nc2ccc(C3=NNC(=O)CC3)cc21 [INDOLIDAN] | 169 | 15.2 | 0.0068 | 11.8 | half-life [16]: > 8 h; Contractility (% of control) (Felis catus [1]): 164%; Control (Felis catus [3]): 134%; Control (Canis familiaris [11]): 151%; bioavailability [17]: 100%; half-life (Half-life in dog): 14 h
Cc1[nH]c(=O)c(C#N)cc1-c1ccncc1 [MILRINONE] | 158 | 8 | 0.037 | 9 | Increase (Canis familiaris [18]): 62%; Percent of control (Canis familiaris [4]): 162%; Control (Felis catus [13]): 148%
